Results published in ChEMBL document CHEMBL1833955, “Optimization of (arylpiperazinylbutyl)oxindoles exhibiting selective 5-HT₇ receptor antagonist activity” (J Med Chem, 2011).

Columns and labels:
[1] = Metabolic stability in rat liver microsomes after 60 mins by HPLC-MS/MS analysis; format: ADME, Microsome; conditions: read-out: Stability
Summary of the method: (§1)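 Test compound at 100 nM final incubated with rat or human liver microsomes (0.33 mg/mL) at 37 °C for 0, 5, 15, 30 and 60 min. Buffer Tris-HCl pH 7.4 with Mg2+ and BSA. Reaction started with NADPH and stopped with ice-cold MeOH. Parent compound measured by HPLC-MS/MS, positive-ion MRM.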

[2] = test system: Mus musculus; test: Antidepressant activity in ip dosed NMRI mouse assessed as decrease in immobility time administered 30 mins prior to test measured last 4 mins of 6 mins testing period by forced swimming test; format: functional; conditions: read-out: MED
Summary of the method: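 Mice given drug or vehicle ip 30 min before test. Each mouse placed in a 17.7 cm high, 12 cm diameter glass cylinder holding 25 °C water to 12.5 cm depth, four mice at a time. Immobility (floating, only movements keeping head above water) timed over the last 4 min of a 6 min session.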

[3] = Drug level in NMRI mouse brain at 10 mg/kg, ip after 30 mins by HPLC/MS/MS analysis; format: ADME, organism-based; parameters: dose 10 mg/kg, route intraperitoneal; conditions: read-out: Drug uptake
Summary of the method: (§2)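 Male NMRI mice, 25–30 g, given four compounds together ip as a cassette suspension in 0.4% methyl cellulose (n = 3/dose). After 30 min, vena cava blood and brain collected. Brain homogenised in 4 volumes of water; samples extracted with acetonitrile–water 3:1 and analysed by gradient HPLC-MS/MS against spiked calibrators. Brain/plasma given as percentage.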

[4] = Plasma concentration in NMRI mouse at 1 mg/kg, ip after 30 mins by HPLC-MS/MS analysis; format: ADME, organism-based; parameters: dose 1 mg/kg, route intraperitoneal; summary of the method: as §2
[5] = Drug level in NMRI mouse brain at 3 mg/kg, ip after 30 mins by HPLC/MS/MS analysis; format: ADME, organism-based; parameters: dose 3 mg/kg, route intraperitoneal; conditions: read-out: Drug uptake; summary of the method: as §2
[6] = Plasma concentration in NMRI mouse at 10 mg/kg, ip after 30 mins by HPLC-MS/MS analysis; format: ADME, organism-based; parameters: dose 10 mg/kg, route intraperitoneal; summary of the method: as §2
[7] = Plasma concentration in NMRI mouse at 3 mg/kg, ip after 30 mins by HPLC-MS/MS analysis; format: ADME, organism-based; parameters: dose 3 mg/kg, route intraperitoneal; summary of the method: as §2
[8] = biological target: T1, Adrenergic receptor alpha-1 (Rattus norvegicus, UniProt P15823+P23944+P43140); test: Displacement of [3H]prazosin from alpha1-adrenergic receptor in rat frontal cortex membrane after 45 mins by scintillation spectrometry; format: cell membranes
T1 sequence (P15823 whole entry): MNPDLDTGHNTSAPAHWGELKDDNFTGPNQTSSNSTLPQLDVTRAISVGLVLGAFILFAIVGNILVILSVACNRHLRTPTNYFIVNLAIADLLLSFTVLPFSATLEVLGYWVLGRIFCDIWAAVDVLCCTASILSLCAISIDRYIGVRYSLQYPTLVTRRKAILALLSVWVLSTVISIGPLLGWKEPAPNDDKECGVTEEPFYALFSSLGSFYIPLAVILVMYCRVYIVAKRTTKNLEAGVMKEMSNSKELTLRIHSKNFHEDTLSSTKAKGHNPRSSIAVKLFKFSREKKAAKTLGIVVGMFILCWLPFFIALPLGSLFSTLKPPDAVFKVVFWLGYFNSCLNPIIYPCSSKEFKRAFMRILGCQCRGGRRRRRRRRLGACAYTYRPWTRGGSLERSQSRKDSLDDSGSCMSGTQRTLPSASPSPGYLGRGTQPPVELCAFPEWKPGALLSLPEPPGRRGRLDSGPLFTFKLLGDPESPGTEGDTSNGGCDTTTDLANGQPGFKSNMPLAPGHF
T1 sequence (P23944 whole entry): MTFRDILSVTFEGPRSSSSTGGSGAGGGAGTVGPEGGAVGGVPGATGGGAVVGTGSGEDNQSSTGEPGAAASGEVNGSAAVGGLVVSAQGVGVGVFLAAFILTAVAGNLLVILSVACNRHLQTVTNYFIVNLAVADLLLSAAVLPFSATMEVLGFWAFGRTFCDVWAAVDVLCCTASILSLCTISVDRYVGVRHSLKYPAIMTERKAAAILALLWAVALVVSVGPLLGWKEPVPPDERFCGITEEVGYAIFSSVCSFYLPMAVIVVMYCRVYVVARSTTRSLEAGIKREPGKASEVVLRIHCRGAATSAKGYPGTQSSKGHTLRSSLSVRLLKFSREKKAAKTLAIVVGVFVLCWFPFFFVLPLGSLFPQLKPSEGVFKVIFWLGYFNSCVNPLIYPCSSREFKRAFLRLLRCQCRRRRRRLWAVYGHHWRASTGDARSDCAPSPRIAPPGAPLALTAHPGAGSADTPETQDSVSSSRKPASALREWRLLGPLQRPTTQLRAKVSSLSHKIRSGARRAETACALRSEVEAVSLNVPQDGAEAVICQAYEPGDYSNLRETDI
T1 sequence (P43140 whole entry): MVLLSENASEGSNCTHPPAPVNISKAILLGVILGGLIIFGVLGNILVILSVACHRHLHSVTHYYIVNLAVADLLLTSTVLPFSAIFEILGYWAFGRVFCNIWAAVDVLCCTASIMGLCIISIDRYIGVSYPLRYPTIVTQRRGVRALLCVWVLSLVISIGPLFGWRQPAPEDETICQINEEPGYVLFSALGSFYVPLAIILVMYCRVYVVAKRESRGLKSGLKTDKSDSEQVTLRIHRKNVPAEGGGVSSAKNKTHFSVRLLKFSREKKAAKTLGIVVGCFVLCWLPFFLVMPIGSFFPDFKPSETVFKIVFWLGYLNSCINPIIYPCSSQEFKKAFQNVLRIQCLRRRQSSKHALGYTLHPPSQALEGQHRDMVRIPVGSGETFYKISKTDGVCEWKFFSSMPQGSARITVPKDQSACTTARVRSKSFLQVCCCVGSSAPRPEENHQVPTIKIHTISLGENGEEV
Summary of the method: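 Rat frontal cortex tissue frozen on dry ice, homogenised in 50 mM Tris-HCl pH 7.7 and washed by centrifugation. [3H]prazosin at 0.6 nM; 10 μM prazosin defines nonspecific binding. 45 min at 25 °C, GF/B filtration, scintillation counting. Triplicates; Ki from two nine-concentration curves fitted to a single-site model.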

[9] = biological target: T2, 5-hydroxytryptamine receptor 1A (Rattus norvegicus) (UniProt P19327); test: Displacement of [3H]8-OH-DPAT from 5-HT1A receptor in rat frontal cortex membrane at 10^-7 M after 45 mins by scintillation counting; format: cell membranes
T2 sequence (whole entry): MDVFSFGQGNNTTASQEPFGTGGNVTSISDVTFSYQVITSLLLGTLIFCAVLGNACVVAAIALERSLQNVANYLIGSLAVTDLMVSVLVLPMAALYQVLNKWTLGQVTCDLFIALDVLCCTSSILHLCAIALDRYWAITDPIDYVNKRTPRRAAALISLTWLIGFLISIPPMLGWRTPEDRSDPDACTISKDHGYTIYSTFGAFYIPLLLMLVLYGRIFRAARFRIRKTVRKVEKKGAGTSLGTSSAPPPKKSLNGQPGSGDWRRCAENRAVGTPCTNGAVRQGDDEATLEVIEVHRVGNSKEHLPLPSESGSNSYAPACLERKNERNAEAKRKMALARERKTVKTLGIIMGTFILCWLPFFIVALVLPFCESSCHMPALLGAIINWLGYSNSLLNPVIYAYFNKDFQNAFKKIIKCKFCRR

[10] = Metabolic stability in human liver microsomes after 60 mins by HPLC-MS/MS analysis; format: ADME, Microsome; conditions: read-out: Stability; summary of the method: as §1
[11] = Selectivity ratio of Ki for 5-HT1A receptor in rat frontal cortex membrane to Ki for human 5-HT7 receptor; format: cell membranes
[12] = Selectivity ratio of Ki for alpha1-adrenergic receptor in rat frontal cortex membrane to Ki for human 5-HT7 receptor; format: cell membranes
[13] = Drug level in NMRI mouse brain at 1 mg/kg, ip after 30 mins by HPLC/MS/MS analysis; format: ADME, organism-based; parameters: dose 1 mg/kg, route intraperitoneal; conditions: read-out: Drug uptake; summary of the method: as §2
[14] = biological target: 5-hydroxytryptamine receptor 7 (Homo sapiens, UniProt P34969); test: Displacement of [3H]CT from human 5-HT7 receptor expressed in CHO cells by scintillation spectrometry; format: cell-based
Summary of the method: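 Cloned human 5-HT7 receptor from CHO cells, run under the supplier's recommended conditions with [3H]CT. Nonspecific binding with 25 μM clozapine. Ended by GF/C filtration, then scintillation counting. Ki taken from two nine-concentration displacement curves run in triplicate, single-site fit.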

[15] = test system: Rattus norvegicus; test: Anxiolytic activity in ip dosed Wistar rat assessed as number of punished licks administered 30 mins prior to test by conflict drinking Vogel test; format: functional; conditions: read-out: MED
Summary of the method: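 Male Wistar rats, 160–180 g, water-deprived 48 h and fasted 24 h. Drug or vehicle given ip 30 min before testing, carried out in a quiet room at 23 °C between 07:30 and 13:00. Modified Vogel procedure. Mean ± SEM tolerated shocks per group, one-way ANOVA with Duncan's test; MED reported.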

[16] = test system: Mus musculus; test: Anxiolytic activity in ip dosed NMRI mouse assessed as behavioral activity administered 30 mins prior to test measured up to 5 mins by light-dark test; format: functional; conditions: read-out: MED
Summary of the method: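 Male NMRI mice, 25–33 g, housed in the dark, dosed ip 30 min before test. Each mouse placed in the centre of the lit side of an automated two-compartment chamber under a 2-lx light. Activity recorded for 5 min: time in each area, transitions, horizontal and vertical activity. Means ± SEM, one-way ANOVA with Duncan's test; MED reported.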

[17] = biological target: T3, 5-hydroxytryptamine receptor 1A (Rattus norvegicus, UniProt P19327); test: Displacement of [3H]8-OH-DPAT from 5-HT1A receptor in rat frontal cortex membrane after 45 mins by scintillation counting; format: cell membranes
T3 sequence (P19327 whole entry): T2 sequence (whole entry)
Summary of the method: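 Membranes from adult rat frontal cortex, prepared in 50 mM Tris-HCl pH 7.7 with washes and a 37 °C preincubation. Incubation buffer: 6.66 mM CaCl2, 16.66 μM pargyline, 0.166% ascorbic acid. Ligand 1.5 nM [3H]8-OH-DPAT; 10 μM 5-HT defines nonspecific binding. 45 min at 25 °C, GF/B filtration, scintillation counting. Triplicates; Ki from two nine-point curves, single-site fit.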

5-hydroxytryptamine receptor 7, sequence (P34969 whole entry): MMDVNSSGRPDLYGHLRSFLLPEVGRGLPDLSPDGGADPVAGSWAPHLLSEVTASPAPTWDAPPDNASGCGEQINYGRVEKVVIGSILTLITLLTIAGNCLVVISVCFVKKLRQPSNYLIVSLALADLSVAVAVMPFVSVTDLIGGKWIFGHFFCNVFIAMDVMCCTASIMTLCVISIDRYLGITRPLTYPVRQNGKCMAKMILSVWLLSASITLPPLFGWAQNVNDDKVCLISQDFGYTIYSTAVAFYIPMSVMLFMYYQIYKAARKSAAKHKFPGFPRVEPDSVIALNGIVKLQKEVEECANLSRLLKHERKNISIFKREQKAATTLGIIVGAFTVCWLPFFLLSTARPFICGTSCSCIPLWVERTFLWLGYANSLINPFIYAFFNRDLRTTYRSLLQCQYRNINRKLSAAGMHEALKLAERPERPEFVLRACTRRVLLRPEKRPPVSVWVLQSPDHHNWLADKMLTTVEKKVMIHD

SMILES	remaining at 1 h [1]	concentration at 0.5 h [3]	concentration at 0.5 h [4]	concentration at 0.5 h [5]	concentration at 0.5 h [6]	concentration at 0.5 h [7]	Ki [8]	inhibition [9]	remaining at 1 h [10]	Ratio Ki [11]	Ratio Ki [12]	concentration at 0.5 h [13]	Ki [14]	Ki [17]	minimal effective dose [2]	minimal effective dose [15]	minimal effective dose [16]
CCC1(CCCCN2CCN(c3ccc(F)cc3)CC2)C(=O)Nc2ccccc21 (centres undefined)	8%	364 nM	34 nM	431 nM	168 nM	178 nM	39 nM	10%	34%	> 100	91	62 nM	–	–	> 10 mg/kg	–	–
CCC1(CCCCN2CCN(c3ccc(Cl)cc3)CC2)C(=O)Nc2ccccc21 (centres undefined)	9%	379 nM	70 nM	141 nM	399 nM	245 nM	93 nM	11%	34%	> 100	245	42 nM	–	–	–	–	> 10 mg/kg
CCC1(CCCCN2CCN(c3ccc(Cl)cc3)CC2)C(=O)Nc2ccc(Cl)cc21 (centres undefined)	21%	27 nM	10 nM	23 nM	8 nM	14 nM	175 nM	0%	23%	> 100	159	17 nM	1.1 nM	–	> 10 mg/kg	–	–
CCC1(CCCCN2CCN(c3ccc(Cl)cc3)CC2)C(=O)Nc2c1cc(Cl)c(F)c2Cl (centres undefined)	72%	–	–	–	–	–	380 nM	10%	76%	–	4	–	96 nM	–	> 30 mg/kg	> 20 mg/kg	> 10 mg/kg
CCC1(CCCCN2CCN(c3ccc(Cl)c(Cl)c3)CC2)C(=O)Nc2ccccc21 (centres undefined)	13%	1150 nM	31 nM	223 nM	861 nM	174 nM	125 nM	11%	29%	> 100	208	43 nM	0.6 nM	–	> 10 mg/kg	–	–
CCC1(CCCCN2CCN(c3ccc(Cl)cc3)CC2)C(=O)Nc2cc(F)ccc21 (centres undefined)	9%	135 nM	46 nM	99 nM	177 nM	130 nM	215 nM	9%	29%	> 100	272	33 nM	–	–	–	–	> 10 mg/kg

Now from value to molecule, other results behind:

remaining at 1 h [1]	concentration at 0.5 h [3]	concentration at 0.5 h [4]	concentration at 0.5 h [5]	concentration at 0.5 h [6]	concentration at 0.5 h [7]	Ki [8]	inhibition [9]	remaining at 1 h [10]	Ratio Ki [11]	Ratio Ki [12]	concentration at 0.5 h [13]	Ki [14]	Ki [17]	SMILES	minimal effective dose [2]	minimal effective dose [15]	minimal effective dose [16]
76%	–	–	–	–	–	110 nM	5%	53%	> 100	12	–	9.5 nM	–	CCC1(CCCCN2CCN(c3ccc(Cl)cc3)CC2)C(=O)Nc2c(Cl)cc(Cl)cc21 (centres undefined)	> 30 mg/kg	5 mg/kg	1 mg/kg
4%	824 nM	22 nM	613 nM	272 nM	168 nM	31 nM	–	31%	115	78	65 nM	0.4 nM	46 nM	CCC1(CCCCN2CCN(c3cccc(Cl)c3)CC2)C(=O)Nc2ccccc21 (centres undefined)	–	> 10 mg/kg	> 20 mg/kg
9%	4310 nM	21 nM	827 nM	744 nM	114 nM	26 nM	–	39%	135	53	216 nM	–	66 nM	O=C1Nc2ccccc2C1CCCCN1CCN(c2cccc(Cl)c2)CC1 (centres undefined)	–	–	> 10 mg/kg
